In ChEMBL document CHEMBL5608194, “Novel neuroprotective 5,6-dihydropyrido[2',1':2,3]imidazo[4,5-c]quinoline derivatives acting through cholinesterase inhibition and CB2 signaling modulation” (Eur J Med Chem, 2024):
The source made the active and inactive calls. No cut-off for these calls is given here.

Legend:
SH-SY5Y [1] = test: Inhibition of MPP+ induced mitochondrial superoxide radical production in human SH-SY5Y cells at 10 uM incubated for 24 hrs by MitoSOX staining based microplate reader assay (reference value: 100%); type: functional
Procedure, shortened: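 Neuron-like SH-SY5Y (20 000 cells/well) co-treated with 5 mM MPP+ and compound for 24 h; plates centrifuged, medium replaced by 5 μM MitoSOX in HBSS, 30 min at 37 °C, fluorescence 500/580 nm; MPP+ signal set to 100 %; triplicates on at least four independent days.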

SH-SY5Y [2] = test: Cytotoxicity against human SH-SY5Y cells assessed as cell death at 10 uM incubated for 72 hrs by propidium iodide staining based fluorescence assay; type: toxicity
Procedure, shortened: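 SH-SY5Y differentiated to neuron-like phenotype with 10 μM all-trans retinoic acid for 48 h, 20 000 cells/well. Compounds from DMSO stocks (DMSO ≤0.5 %) added, then 72 h exposure. Control wells lysed with 1 % Triton X-100 for 1 min, then all wells stained with propidium iodide for fluorescence read-out. Dead-cell proportion expressed relative to Triton X-100-treated control.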

SH-SY5Y [3] = test: Neuroprotective activity against ATRA-differentiated and 3-NPA induced cell death in human SH-SY5Y cells assessed as cell death at 0.1 uM incubated for 48 hrs by propidium iodide staining based fluorescence assay (reference value: 100%); type: functional
Procedure, shortened: (§1)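 ATRA-differentiated SH-SY5Y co-treated with compound and 20 mM 3-nitropropionic acid for 48 h; cell death by propidium iodide fluorescence, 3-NPA-treated signal set to 100 %.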

SH-SY5Y [4] = test: Neuroprotective activity against ATRA-differentiated and 3-NPA induced cell death in human SH-SY5Y cells assessed as cell death at 1 uM incubated for 48 hrs by propidium iodide staining based fluorescence assay (reference value: 100%); type: functional; procedure, shortened: as §1
SH-SY5Y [5] = test: Neuroprotective activity against ATRA-differentiated and 3-NPA induced cell death in human SH-SY5Y cells assessed as cell death at 10 uM incubated for 48 hrs by propidium iodide staining based fluorescence assay (reference value: 100%); type: functional; procedure, shortened: as §1
SH-SY5Y [6] = test: Neuroprotective activity against ATRA-differentiated and MPP+ induced cell death in human SH-SY5Y cells assessed as cell death at 0.1 uM incubated for 24 hrs by propidium iodide staining based fluorescence assay (reference value: 100%); type: functional
Procedure, shortened: (§2)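 ATRA-differentiated SH-SY5Y co-treated with compound and 5 mM MPP+ for 24 h; cell death by propidium iodide fluorescence, MPP+-treated signal set to 100 %.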

SH-SY5Y [7] = test: Neuroprotective activity against ATRA-differentiated and MPP+ induced cell death in human SH-SY5Y cells assessed as cell death at 1 uM incubated for 24 hrs by propidium iodide staining based fluorescence assay (reference value: 100%); type: functional; procedure, shortened: as §2
SH-SY5Y [8] = test: Neuroprotective activity against ATRA-differentiated and MPP+ induced cell death in human SH-SY5Y cells assessed as cell death at 10 uM incubated for 24 hrs by propidium iodide staining based fluorescence assay (reference value: 100%); type: functional; procedure, shortened: as §2
SH-SY5Y [9] = test: Neuroprotective activity against ATRA-differentiated and MPP+ induced cell death in human SH-SY5Y cells assessed as cell death at 10 uM by LDH release assay (reference value: 100%); type: functional
Procedure, shortened: (§3)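 ATRA-differentiated SH-SY5Y co-treated with 5 mM MPP+ and compound; cell death by commercial LDH release kit; MPP+ value set to 100 %; triplicates on at least three independent days.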

SH-SY5Y [10] = test: Neuroprotective activity against ATRA-differentiated and MPP+ induced cell death in human SH-SY5Y cells assessed as cell death at 1 uM by LDH release assay (reference value: 100%); type: functional; procedure, shortened: as §3
SH-SY5Y [11] = test: Neuroprotective activity against MPP+ induced cell death in human SH-SY5Y cells assessed as cell death at 10 uM by YOPRO-1 staining based assay; type: functional
Procedure, shortened: (§4)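 Neuron-like SH-SY5Y co-treated with compound and 5 mM MPP+ for 24 h; centrifuged at 500 × g, medium replaced by 1 μM YO-PRO1 in PBS for 15 min at room temperature; fluorescence 488/530 nm; MPP+ signal set to 100 %; triplicates on at least three independent days.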

SH-SY5Y [12] = test: Neuroprotective activity against MPP+ induced cell death in human SH-SY5Y cells assessed as cell death at 1 uM by YOPRO-1 staining based assay; type: functional; procedure, shortened: as §4
SH-SY5Y [13] = test: Neuroprotective activity against MPP+ induced cell death in human SH-SY5Y cells assessed as cell death at 1 uM incubated for 24 hrs by Cas-3, 7 staining based assay; type: functional
Procedure, shortened: (§5)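 Caspase-3/7 activation with Ac-DEVD-AFC substrate after 24 h co-treatment of neuron-like SH-SY5Y with compound and 5 mM MPP+; MPP+ signal set to 100 %; triplicates on at least three independent days.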

SH-SY5Y [14] = test: Neuroprotective activity against MPP+ induced cell death in human SH-SY5Y cells assessed as cell death at 10 uM incubated for 24 hrs by Cas-3, 7 staining based assay; type: functional; procedure, shortened: as §5
SH-SY5Y [15] = test: Neuroprotective activity against MPP+ induced cell death in human SH-SY5Y cells assessed as decrease in PARP1 cleavage at 1 to 10 uM incubated for 24 hrs by immunoblotting analysis; type: functional, cell-based; details: dose 1-10 µM
SH-SY5Y [16] = test: Inhibition of MPP+ induced superoxide radical production in human SH-SY5Y cells at 10 uM incubated for 24 hrs by microplate reader assay (reference value: 100%); type: functional
Procedure, shortened: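 Neuron-like SH-SY5Y co-treated with 5 mM MPP+ and compound for 24 h; centrifuged at 500 × g, medium replaced with 10 μM dihydroethidium in PBS for 30 min, fluorescence 500/580 nm; MPP+ signal set to 100 %; triplicates on at least four independent days.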

SH-SY5Y [17] = test: Inhibition of MPP+ induced superoxide radical production in ATRA-differentiated human SH-SY5Y cells at 10 uM incubated for 24 hrs by MitoSOX staining based confocal laser scanning microscopy; type: functional, cell-based
Procedure, shortened: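 50 000 cells seeded on chamber slides, ATRA-differentiated, co-treated with 5 mM MPP+ and compound for 24 h, then stained with MitoSOX and imaged by confocal laser-scanning microscopy (63× objective).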

SH-SY5Y [18] = test: Inhibition of MPP+ induced mitochondrial depolarization in human SH-SY5Y cells at 10 uM incubated for 2 hrs by JC10 staining based confocal laser scanning microscopy; type: functional
Procedure, shortened: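 ATRA-differentiated SH-SY5Y co-treated with 5 mM MPP+ and compound for 2 h; mitochondrial membrane potential by JC10 ratiometric red/green signal (plate) and confocal imaging of JC10-stained cells (50 000 cells/well slides); DMSO control set to 100 %; triplicates on three independent days.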

SH-SY5Y [19] = test: Inhibition of MPP+ induced Akt phosphorylation at Ser473 residues in human SH-SY5Y cells at 1 to 10 uM incubated for 24 hrs by Western blotting analysis; type: cell-based; details: dose 1-10 µM
Procedure, shortened: (§6)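 ATRA-differentiated neuron-like SH-SY5Y co-treated with 5 mM MPP+ and compound for 24 h, lysed in RIPA buffer, SDS-PAGE, transfer to nitrocellulose, immunoblot for p-Akt (Ser473) and ERK1/2; HSP90 and β-actin loading controls; ECL chemiluminescence imaged by CCD camera.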

[20] = molecular target: Mitogen-activated protein kinase; ERK1/ERK2 (Homo sapiens) (UniProt P27361+P28482); test: Inhibition of MPP+ induced ERK1/2 phosphorylation in human SH-SY5Y cells at 1 to 10 uM incubated for 24 hrs by Western blotting analysis; type: cell-based; details: dose 1-10 µM; procedure, shortened: as §6
Chain of Mitogen-activated protein kinase; ERK1/ERK2 (Homo sapiens) (P27361 whole entry, looked up): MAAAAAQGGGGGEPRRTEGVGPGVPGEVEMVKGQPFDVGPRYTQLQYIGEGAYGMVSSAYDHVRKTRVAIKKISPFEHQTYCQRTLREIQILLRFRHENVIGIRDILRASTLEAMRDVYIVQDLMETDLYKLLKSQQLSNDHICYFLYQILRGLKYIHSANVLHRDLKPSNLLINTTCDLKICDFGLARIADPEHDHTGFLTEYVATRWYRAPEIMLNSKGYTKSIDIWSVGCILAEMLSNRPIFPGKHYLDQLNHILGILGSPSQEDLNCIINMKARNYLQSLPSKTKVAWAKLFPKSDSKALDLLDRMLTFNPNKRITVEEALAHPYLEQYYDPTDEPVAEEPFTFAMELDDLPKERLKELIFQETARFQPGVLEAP
Chain of Mitogen-activated protein kinase; ERK1/ERK2 (Homo sapiens) (P28482 whole entry, looked up): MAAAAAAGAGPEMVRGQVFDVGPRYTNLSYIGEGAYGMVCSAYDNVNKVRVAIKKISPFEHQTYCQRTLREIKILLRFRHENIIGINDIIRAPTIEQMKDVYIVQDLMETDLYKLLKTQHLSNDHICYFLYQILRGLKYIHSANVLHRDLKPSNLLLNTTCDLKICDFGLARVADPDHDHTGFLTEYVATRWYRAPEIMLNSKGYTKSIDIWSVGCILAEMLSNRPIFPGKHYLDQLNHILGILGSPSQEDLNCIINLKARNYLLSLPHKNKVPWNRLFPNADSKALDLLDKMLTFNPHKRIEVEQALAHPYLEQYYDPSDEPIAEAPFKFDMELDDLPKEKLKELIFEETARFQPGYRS

Acetylcholinesterase = Acetylcholinesterase (Electrophorus electricus, UniProt O42275); test: Inhibition of electric eel AChE using acetylthiocholine as substrate by Ellman's method
Chain of Acetylcholinesterase (O42275 whole entry): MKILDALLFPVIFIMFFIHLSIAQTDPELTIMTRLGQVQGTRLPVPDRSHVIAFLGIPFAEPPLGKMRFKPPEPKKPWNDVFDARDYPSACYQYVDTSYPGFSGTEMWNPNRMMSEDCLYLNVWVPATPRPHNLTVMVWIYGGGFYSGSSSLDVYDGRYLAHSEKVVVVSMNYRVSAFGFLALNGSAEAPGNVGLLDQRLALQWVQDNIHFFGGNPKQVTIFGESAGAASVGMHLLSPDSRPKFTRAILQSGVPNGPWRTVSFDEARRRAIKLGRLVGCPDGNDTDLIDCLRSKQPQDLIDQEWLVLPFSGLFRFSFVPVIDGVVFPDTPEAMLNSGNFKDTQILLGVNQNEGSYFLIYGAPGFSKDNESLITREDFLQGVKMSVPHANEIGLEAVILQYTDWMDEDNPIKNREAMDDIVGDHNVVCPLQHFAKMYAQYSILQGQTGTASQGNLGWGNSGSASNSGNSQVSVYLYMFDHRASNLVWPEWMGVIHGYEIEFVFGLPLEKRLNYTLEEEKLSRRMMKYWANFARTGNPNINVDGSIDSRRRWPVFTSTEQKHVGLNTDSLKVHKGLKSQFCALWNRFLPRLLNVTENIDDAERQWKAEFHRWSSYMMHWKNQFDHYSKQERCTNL

Cholinesterase = Cholinesterase (Equus caballus, UniProt P81908); test: Inhibition of equine serum BChE using butyrylthiocholine as substrate by Ellman's method
Chain of Cholinesterase (P81908 whole entry): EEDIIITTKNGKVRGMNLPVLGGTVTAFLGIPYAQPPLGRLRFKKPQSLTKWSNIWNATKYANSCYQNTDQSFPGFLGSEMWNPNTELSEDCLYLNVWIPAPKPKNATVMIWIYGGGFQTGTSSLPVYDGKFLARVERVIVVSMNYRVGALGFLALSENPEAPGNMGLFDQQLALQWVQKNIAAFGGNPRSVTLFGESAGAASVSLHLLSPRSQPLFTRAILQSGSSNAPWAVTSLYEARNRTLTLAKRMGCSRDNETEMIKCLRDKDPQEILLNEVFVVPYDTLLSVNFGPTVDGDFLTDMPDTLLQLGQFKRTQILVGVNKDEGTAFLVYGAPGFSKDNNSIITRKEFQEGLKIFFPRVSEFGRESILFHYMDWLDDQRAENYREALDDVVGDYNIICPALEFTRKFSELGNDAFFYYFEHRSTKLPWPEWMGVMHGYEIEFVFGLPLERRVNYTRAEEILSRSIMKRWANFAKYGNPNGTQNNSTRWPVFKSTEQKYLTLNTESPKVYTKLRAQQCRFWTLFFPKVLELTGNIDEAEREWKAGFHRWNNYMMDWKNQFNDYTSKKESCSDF
Procedure, shortened: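 Equine serum BChE (0.2 U/mL final) with 40 μM butyrylthiocholine and 100 μM DTNB, modified Ellman spectrophotometry; compounds from DMSO diluted in water, five inhibitor concentrations; IC50 from regression of v0/vi versus inhibitor concentration; triplicate.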

[21] = Selectivity index, ratio of IC50 for electric eel AChE to IC50 for equine serum BChE
Procedure, shortened: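 Ratio of IC50 values from modified Ellman spectrophotometric assays with electric eel AChE and equine serum BChE. Each used enzyme at 0.2 U/mL final, acetylthiocholine or butyrylthiocholine at 40 μM, and DTNB at 100 μM. Inhibitors were dissolved in DMSO, diluted in water, and tested at five concentrations in triplicate. IC50 came from regression of v0/vi against inhibitor concentration.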

SH-SY5Y [22] = test: Neuroprotective activity against MPP+ induced cell death in human SH-SY5Y cells at 1 to 10 uM in presence of AM630; type: functional, cell-based; details: dose 1-10 µM
Procedure, shortened: (§7)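 Neuron-like SH-SY5Y co-treated for 24 h with 5 mM MPP+, compound and CB2 inverse agonist AM630 or antagonist SR144528 at 0.1, 1 or 10 μM; CB2 ligands also tested alone and with MPP+; cell death read-out; triplicates on three independent days.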

SH-SY5Y [23] = test: Neuroprotective activity against MPP+ induced cell death in human SH-SY5Y cells at 1 to 10 uM in presence of SR144528; type: functional, cell-based; details: dose 1-10 µM; procedure, shortened: as §7
[24] = molecular target: Cannabinoid receptor 2 (Homo sapiens) (UniProt P34972); test: Activation of CB2 (unknown origin) expressed in CHO cells at 1 to 10 uM; type: cell-based; details: dose 1-10 µM
Chain of Cannabinoid receptor 2 (Homo sapiens) (P34972 whole entry): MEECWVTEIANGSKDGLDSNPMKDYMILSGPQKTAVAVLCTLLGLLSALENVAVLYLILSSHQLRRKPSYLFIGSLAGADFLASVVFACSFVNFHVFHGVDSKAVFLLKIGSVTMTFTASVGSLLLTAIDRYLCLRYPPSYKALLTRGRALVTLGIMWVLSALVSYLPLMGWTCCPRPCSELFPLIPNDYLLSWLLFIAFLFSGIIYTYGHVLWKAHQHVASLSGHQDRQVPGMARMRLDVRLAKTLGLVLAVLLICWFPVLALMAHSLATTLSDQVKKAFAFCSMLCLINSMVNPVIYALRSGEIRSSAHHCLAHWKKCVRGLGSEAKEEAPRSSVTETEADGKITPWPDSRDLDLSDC
Procedure, shortened: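 cAMP quantified in CB2-transfected CHO cells after treatment; compound tested at 1 and 10 μM to detect direct receptor activation (commercial LeadHunter service).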

CC1(C)Nc2ccccc2-c2nc3ccccn3c21
inhibition at 10 µM (SH-SY5Y [1]): 41.3% | Activity (SH-SY5Y [2]): 14.6% | Activity (SH-SY5Y [3]): 98.7% | Activity (SH-SY5Y [4]): 83.1% | Activity (SH-SY5Y [5]): 57.8% | Activity (SH-SY5Y [6]): 96.7% | Activity (SH-SY5Y [7]): 39.7% | Activity (SH-SY5Y [8]): 26.2% | Activity (SH-SY5Y [9]): 50.2% | Activity (SH-SY5Y [10]): Active | Activity (SH-SY5Y [11]): 37.9% | Activity (SH-SY5Y [12]): 58.8% | Activity (SH-SY5Y [13]): 64.2% | Activity (SH-SY5Y [14]): 48.8% | Activity (SH-SY5Y [15]): Active | inhibition at 10 µM (SH-SY5Y [16]): 44.4% | inhibition (SH-SY5Y [17]): Active | inhibition at 10 µM (SH-SY5Y [18]): 66.8% | inhibition (SH-SY5Y [19]): Active | inhibition [20]: Active | IC50 (Acetylcholinesterase): 47.9 µM | IC50 (Cholinesterase): 28.5 µM | Ratio IC50 [21]: 1.68 | Activity (SH-SY5Y [22]): inactive | Activity (SH-SY5Y [23]): inactive | Activity [24]: inactive
